From ChEMBL document CHEMBL1156288, “Synthesis and evaluation of tricyclic derivatives containing a non-aromatic amide as inhibitors of poly(ADP-ribose)polymerase-1 (PARP-1)” (Bioorg Med Chem Lett, 2010)

Legend:
[1] = Solubility in water; format: physicochemical; settings: buffer
[2] = target: T1, Poly [ADP-ribose] polymerase 1 (Homo sapiens, UniProt P09874); assay: Inhibition of PARP1
[3] = target: T1, Poly [ADP-ribose] polymerase 1; settings: CHO-K1
[4] = Drug level in rat plasma at 10 mg/kg, iv after 4 hrs by LC/MS/MS analysis; format: ADME, organism-based; design: dose 10 mg/kg, route intravenous
In short: (§1)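 Single intravenous dose of 10 mg/kg in rats, n = 3. Brain (ng/g) and plasma (ng/ml) concentrations measured by LC/MS/MS at 0.17, 0.75 and 4.00 h. Ratio is brain over plasma concentration.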

[5] = Ratio of drug level in brain to plasma in rat at 10 mg/kg, iv after 0.75 hrs by LC/MS/MS analysis; format: ADME, organism-based; design: dose 10 mg/kg, route intravenous; in short: as §1
[6] = Drug level in rat plasma at 10 mg/kg, iv after 0.17 hrs by LC/MS/MS analysis; format: ADME, organism-based; design: dose 10 mg/kg, route intravenous; in short: as §1
[7] = Ratio of drug level in brain to plasma in rat at 10 mg/kg, iv after 0.17 hrs by LC/MS/MS analysis; format: ADME, organism-based; design: dose 10 mg/kg, route intravenous; in short: as §1
[8] = Ratio of drug level in brain to plasma in rat at 10 mg/kg, iv after 4 hrs by LC/MS/MS analysis; format: ADME, organism-based; design: dose 10 mg/kg, route intravenous; in short: as §1
[9] = Drug level in rat brain at 10 mg/kg, iv after 4 hrs by LC/MS/MS analysis; format: ADME, organism-based; design: dose 10 mg/kg, route intravenous; settings: read-out: Drug uptake; in short: as §1
[10] = Half life in rat at 10 mg/kg, iv by LC/MS/MS analysis; format: ADME, organism-based; design: dose 10 mg/kg, route intravenous; settings: in vivo
In short: (§2)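 Rats (n = 3) given 10 mg/kg by intravenous administration; plasma levels measured by LC/MS/MS; AUC0-inf, CL and t1/2 reported.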

[11] = Drug level in rat brain at 10 mg/kg, iv after 0.75 hrs by LC/MS/MS analysis; format: ADME, organism-based; design: dose 10 mg/kg, route intravenous; settings: read-out: Drug uptake; in short: as §1
[12] = Clearance in rat at 10 mg/kg, iv by LC/MS/MS analysis; format: ADME, organism-based; design: dose 10 mg/kg, route intravenous; settings: in vivo; in short: as §2
[13] = Half life in human liver microsomes by LC/MS/MS analysis; format: ADME, Microsome
In short: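 Human liver microsomes incubated at 37 °C. Parent compound quantified by LC/MS/MS at 0, 15, 45 and 80 min, giving t1/2 in min. Mean of triplicate experiments; buspirone run alongside.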

[14] = Drug level in rat plasma at 10 mg/kg, iv after 0.75 hrs by LC/MS/MS analysis; format: ADME, organism-based; design: dose 10 mg/kg, route intravenous; in short: as §1
[15] = Drug level in rat brain at 10 mg/kg, iv after 0.17 hrs by LC/MS/MS analysis; format: ADME, organism-based; design: dose 10 mg/kg, route intravenous; settings: read-out: Drug uptake; in short: as §1
[16] = AUC (0 to infinity) in rat at 10 mg/kg, iv by LC/MS/MS analysis; format: ADME, organism-based; design: time infinity, dose 10 mg/kg, route intravenous; settings: plasma
In short: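 Rats (n = 3) received a single 10 mg/kg intravenous dose. Drug levels were measured by LC/MS/MS, and AUC from zero to infinity was derived alongside clearance and half-life as part of the pharmacokinetic profile.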

T1 sequence (P09874 whole entry): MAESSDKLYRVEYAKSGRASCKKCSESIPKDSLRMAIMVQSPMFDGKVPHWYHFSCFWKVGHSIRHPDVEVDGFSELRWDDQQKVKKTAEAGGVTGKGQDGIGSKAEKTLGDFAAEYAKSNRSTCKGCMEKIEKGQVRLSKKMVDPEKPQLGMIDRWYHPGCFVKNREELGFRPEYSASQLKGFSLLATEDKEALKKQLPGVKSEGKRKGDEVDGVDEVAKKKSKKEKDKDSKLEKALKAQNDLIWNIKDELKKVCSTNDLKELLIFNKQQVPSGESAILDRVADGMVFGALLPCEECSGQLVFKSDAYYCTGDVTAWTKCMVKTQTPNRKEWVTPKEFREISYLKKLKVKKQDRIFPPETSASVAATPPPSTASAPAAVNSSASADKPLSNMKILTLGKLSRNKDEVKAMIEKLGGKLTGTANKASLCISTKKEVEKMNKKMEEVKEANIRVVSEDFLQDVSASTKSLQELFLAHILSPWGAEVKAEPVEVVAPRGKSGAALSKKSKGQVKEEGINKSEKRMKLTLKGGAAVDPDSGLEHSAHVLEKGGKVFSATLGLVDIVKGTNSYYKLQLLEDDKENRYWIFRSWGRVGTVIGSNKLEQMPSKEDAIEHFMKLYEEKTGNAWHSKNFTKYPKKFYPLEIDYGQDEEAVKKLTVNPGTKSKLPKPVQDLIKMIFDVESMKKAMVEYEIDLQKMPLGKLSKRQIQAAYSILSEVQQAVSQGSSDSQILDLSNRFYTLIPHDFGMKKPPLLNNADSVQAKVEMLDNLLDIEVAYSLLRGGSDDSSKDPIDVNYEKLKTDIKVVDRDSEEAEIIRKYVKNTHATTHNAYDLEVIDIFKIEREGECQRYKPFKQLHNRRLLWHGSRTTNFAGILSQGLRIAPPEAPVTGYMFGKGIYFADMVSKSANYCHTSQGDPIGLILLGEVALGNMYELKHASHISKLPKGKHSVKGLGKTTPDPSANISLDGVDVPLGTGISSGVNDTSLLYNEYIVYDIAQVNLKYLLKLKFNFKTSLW

Structure (SMILES)	solubility [1]	IC50 [2]	ED50 [3]	other results
CCN1CCC(Oc2ccc3[nH]c(=O)c4c(c3c2)CCSC4)C1 (stereo not drawn)	Soluble	13 nM	350 nM	
CCCN1CCC(Oc2ccc3[nH]c(=O)c4c(c3c2)CCSC4)CC1	Soluble	42 nM	220 nM	concentration at 4 h [4]: 18 ng/mL; Kp at 0.75 h [5]: 0.64; concentration at 0.17 h [6]: 2480 ng/mL; Kp at 0.17 h [7]: 0.69; Kp at 4 h [8]: 0.72; concentration at 4 h [9]: 13 ng/g; half-life [10]: 207 min; concentration at 0.75 h [11]: 391 ng/g; clearance [12]: 56.7 mL/min/kg; half-life [13]: 52.6 min; concentration at 0.75 h [14]: 610 ng/mL; concentration at 0.17 h [15]: 1700 ng/g; AUC(0-inf) [16]: 2910 ng·h/mL
O=c1[nH]c2ccc(OC3CCCNC3)cc2c2c1CSCC2 (stereo not drawn)	Soluble	28 nM	890 nM	
O=c1[nH]c2ccc(OC3CCN(Cc4ccccc4)CC3)cc2c2c1CSCC2	Soluble	53 nM	800 nM	
O=c1[nH]c2ccc(OC3CCN(CCO)CC3)cc2c2c1CSCC2	Soluble	29 nM	1600 nM	
CCN1CCCC(Oc2ccc3[nH]c(=O)c4c(c3c2)CCSC4)C1 (stereo not drawn)	Soluble	25 nM	280 nM	
CN1CCC(Oc2ccc3[nH]c(=O)c4c(c3c2)CCSC4)C1 (stereo not drawn)	Soluble	80 nM	730 nM	
CCCN1CCCC(Oc2ccc3[nH]c(=O)c4c(c3c2)CCSC4)C1 (stereo not drawn)	Soluble	56 nM	740 nM	
CN(C)c1ccc(CCN2CCC(Oc3ccc4[nH]c(=O)c5c(c4c3)CCSC5)CC2)cc1	Soluble	> 10000 nM	9440 nM	
O=c1[nH]c2ccc(OC3CCN(c4ccccc4)CC3)cc2c2c1CSCC2		695 nM	1860 nM	
CC(C)CCN1CCC(Oc2ccc3[nH]c(=O)c4c(c3c2)CCSC4)CC1	Soluble	71 nM	740 nM	
O=c1[nH]c2ccc(OC3CCN(CCN4CCCCC4)CC3)cc2c2c1CSCC2	Soluble	173 nM	> 30000 nM	
O=C1CC2(CCCC2)CC(=O)N1CCCCN1CCN(c2ncccn2)CC1 [BUSPIRONE]				half-life [13]: 3.8 min
O=S(=O)(NCCCN1CCOCC1)c1ccc2c(c1)Cc1c-2nc(O)c2ccccc12			1000 nM	
CCCCCN1CCC(Oc2ccc3[nH]c(=O)c4c(c3c2)CCSC4)CC1	Soluble	45 nM	580 nM	
O=c1[nH]c2ccc(O)cc2c2c1CSCC2		99 nM		
O=c1[nH]c2ccc(OC3CCN(CCc4ccccc4)CC3)cc2c2c1CSCC2	Soluble	38 nM	360 nM	
COCCN1CCC(Oc2ccc3[nH]c(=O)c4c(c3c2)CCSC4)CC1	Soluble	40 nM	1260 nM	
CN1CCCC(Oc2ccc3[nH]c(=O)c4c(c3c2)CCSC4)C1 (stereo not drawn)	Soluble	39 nM	580 nM	
